Each structure is given as a SMILES string. “And” between values parts separate entries of the source, which are not always exact repeats. Identical values can stand only once. Where only a bound is given, the exact number is not on record here.

Experiment [1] concerns Rattus norvegicus. Briefly: Percent change in blood glucose in normal rats at a hypoglycemic dose of 0.60 mmol/kg against control. Type of experiment: functional. Summed up:
(§1)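 Female rats (175–195 g) were fasted 6–9 h and given compound orally as a suspension in 0.5% (w/v) methylcellulose (5 mL/kg). Blood glucose was measured enzymatically 45 min after dosing. Values are mean ± SEM, expressed as percent change against the control group.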

The species named for experiment [2] is Rattus norvegicus. Briefly: In vitro inhibition of glucose oxidation by the compound in isolated rat fat cells. Type of experiment: functional, cell-based. The gist of the method:
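Epididymal fat cells from five young rats (140–160 g) were isolated by collagenase digestion. They were incubated with D-[1-14C]glucose (40 nCi/flask, 0.1 g glucose/L) across a range of compound concentrations. IC50 was read graphically from % inhibition vs log concentration, reported as mean ± SEM over n experiments.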

For experiment [3], the species on record is Oryctolagus cuniculus. Kind of experiment: In vitro insulin release was stimulated by the compound at a concentration of 0.003 mmol/L in rabbit pancreas. It counts as functional. Summed up:
(§2)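 Eight rabbit pancreas pieces, pooled from four rabbits per experiment, were incubated in bicarbonate-buffered medium containing 0.6 g/L glucose. Insulin per flask with compound was divided by basal release, taken as the mean of two preceding 20-min periods without compound. Results are mean ± SEM over n experiments.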

The species entered for experiment [4] is Oryctolagus cuniculus. Kind of experiment: In vitro insulin release was stimulated by the compound at a concentration of 0.03 mmol/L in rabbit pancreas. It counts as functional. Summed up: as §2
In experiment [5] the test system is Rattus norvegicus. Kind of experiment: […] in normal rats at a hypoglycemic dose of 0.60 mmol/kg. Type of experiment: functional.
The species named for experiment [6] is Oryctolagus cuniculus. Briefly: In vitro insulin release was stimulated by the compound at a concentration of 0.9 mmol/L in rabbit pancreas. It counts as functional. Summed up: as §2
Experiment [7] concerns Rattus norvegicus. Kind of experiment: In vivo increase of plasma insulin in normal rats at a hypoglycemic dose of 0.60 mmol/kg. It counts as functional, organism-based.
Experiment [8] deals with Rattus norvegicus. Kind of experiment: Percent change in plasma insulin in normal rats at a hypoglycemic dose of 0.60 mmol/kg against control. Type of experiment: functional.
For experiment [9], the species on record is Oryctolagus cuniculus. Kind of experiment: In vitro insulin release was stimulated by the compound at a concentration of 0.1 mmol/L in rabbit pancreas. Type of experiment: functional. The gist of the method:
as §2

For experiment [10], the species on record is Oryctolagus cuniculus. Kind of experiment: In vitro insulin release was stimulated by the compound at a concentration of 0.01 mmol/L in rabbit pancreas. It counts as functional. Summed up:
as §2

In experiment [11] the test system is Rattus norvegicus. Kind of experiment: In vivo increase of plasma insulin in normal rats at a hypoglycemic dose of 0.17 mmol/kg. It counts as functional, organism-based.
Experiment [12] deals with Rattus norvegicus. Kind of experiment: Blood glucose determined in normal rats at a hypoglycemic dose of 0.17 mmol/kg.
In experiment [13] the test system is Rattus norvegicus. Kind of experiment: Percent change in blood glucose in normal rats at a hypoglycemic dose of 2.0 mmol/kg. against control. Type of experiment: functional. The gist of the method: as §1
The test system of experiment [14] is Rattus norvegicus. Briefly: In vivo increase of plasma insulin in normal rats at a hypoglycemic dose of 2.0 mmol/kg. Type of experiment: functional, organism-based.
Experiment [15] has as its system Rattus norvegicus. Briefly: […] in normal rats at a hypoglycemic dose of 2.0 mmol/kg. Type of experiment: functional.
In experiment [16] the test system is Rattus norvegicus. Briefly: In vivo increase of plasma insulin in normal rats at a hypoglycemic dose of 0.18 mmol/kg. It counts as functional, organism-based.
Experiment [17] relates to Rattus norvegicus. Briefly: […] in normal rats at a hypoglycemic dose of 0.18 mmol/kg. Type of experiment: functional.
The species entered for experiment [18] is Oryctolagus cuniculus. Briefly: In vitro insulin release was stimulated by the compound at a concentration of 0.3 mmol/L in rabbit pancreas. It counts as functional. Summed up:
as §2

The subject of experiment [19] is Rattus norvegicus. Briefly: Percent change in blood glucose in normal rats at a hypoglycemic dose of 0.072 mmol/kg against control. Type of experiment: functional. Summed up:
as §1

Experiment [20] deals with Rattus norvegicus. Briefly: In vivo increase of plasma insulin in normal rats at a hypoglycemic dose of […]. It counts as functional, organism-based.
The species named for experiment [21] is Oryctolagus cuniculus. Kind of experiment: In vitro insulin release was stimulated by the compound at a concentration of 0.1 mmol/L. Type of experiment: functional. Summed up:
as §2

Experiment [22] deals with Rattus norvegicus. Briefly: […] in normal rats at a hypoglycemic dose of 0.024 mmol/kg. Type of experiment: functional.
The test system of experiment [23] is Rattus norvegicus. Kind of experiment: […] in normal rats at a hypoglycemic dose of 0.008 mmol/kg. It counts as functional.
Experiment [24] deals with Rattus norvegicus. Kind of experiment: Percent change in blood glucose in normal rats at a hypoglycemic dose of 0.024 mmol/kg against control. It counts as functional. Summed up:
as §1

Experiment [25] deals with Rattus norvegicus. Kind of experiment: Percent change in blood glucose in normal rats at a hypoglycemic dose of 0.008 mmol/kg against control. It counts as functional. The gist of the method: as §1
For experiment [26], the system named is Rattus norvegicus. Kind of experiment: In vivo increase of plasma insulin in normal rats at a hypoglycemic dose of […]. Type of experiment: functional, organism-based.
For experiment [27], the system named is Rattus norvegicus. Briefly: […] in normal rats at a hypoglycemic dose of 0.072 mmol/kg. It counts as functional.
The subject of experiment [28] is Rattus norvegicus. Briefly: Percent change in blood glucose in normal rats at a hypoglycemic dose of 0.008 mmol/kg. against control. It counts as functional. Conditions: in the assay text read “plasma insulin” for “blood glucose”.
The test system of experiment [29] is Rattus norvegicus. Briefly: In vivo increase of plasma insulin in normal rats at a hypoglycemic dose of 0.008 mmol/kg. It counts as functional, organism-based.
Experiment [30] has as its system Rattus norvegicus. Kind of experiment: In vivo increase of plasma insulin in normal rats at a hypoglycemic dose of 0.0084 […]. It counts as functional, organism-based.
Experiment [31] deals with Rattus norvegicus. Kind of experiment: […] in normal rats at a hypoglycemic dose of 0.028 mmol/kg. It counts as functional.
Experiment [32] relates to Rattus norvegicus. Kind of experiment: […] in normal rats at a hypoglycemic dose of 0.0084 mmol/kg. Type of experiment: functional.
The species named for experiment [33] is Rattus norvegicus. Kind of experiment: Percent change in blood glucose against control. Type of experiment: functional. Summed up:
as §1

The species entered for experiment [34] is Rattus norvegicus. Briefly: Percent change in plasma insulin against control. Type of experiment: functional.
Experiment [35] has as its system Rattus norvegicus. Kind of experiment: Percent change in plasma insulin in normal rats at a hypoglycemic dose of 0.0084 mmol/kg against control.
The subject of experiment [36] is Rattus norvegicus. Briefly: In vivo increase of plasma insulin in normal rats at a hypoglycemic dose of 0.028 […]. It counts as functional, organism-based.

As usually defined, the IC50 is the midpoint of a concentration-inhibition curve. A lower IC50 goes with inhibition by little substance. `N=C1N(C2CCCCC2)CCN1S(=O)(=O)c1ccc(N)cc1`: the Change in [1] is listed as -21%; in [8], 42%. In experiment [2], the IC50 amounted to 180 µM. Further, the Insulin release in experiment [3] is on record as 1.01; in [4] it was 1.74; in experiment [6] it was 3.21; in [9], 3.21; in [10], 1.22. In [5], this compound had a Blood glucose of 4.66 mM. Moreover, in [7], the Plasma insulin stood at 136 pM l-1.
For the compound `CCCCNC(=O)NS(=O)(=O)c1ccc(C)cc1` [TOLBUTAMIDE], the Plasma insulin in experiment [11] amounted to 278 pM l-1. The IC50 in experiment [2] is over 500 µM. Besides, the Blood glucose in experiment [12] came to 3.86 mmol/L. Besides, the Insulin release turned out to be 0.95 in experiment [3], 4.23 in experiment [6], 4.33 in [9] and 1.81 in experiment [10].
Consider `N=C(N)NC(=N)NCCc1ccccc1` [PHENFORMIN], for which, in experiment [13], the Change is -10% and -6%. Also, in experiment [2], the IC50 was found to be 180 µM. In experiment [14], the Plasma insulin turned out to be 86.1 pM l-1. In [15], this compound came in with a Blood glucose of 5.52 mM.
In [2], `COc1cccc(C(=O)NCCc2ccc(S(=O)(=O)N3CCN(C4CCCCC4)C3=N)cc2)c1` gave an IC50 of 20 µM. Moreover, in [16], the Plasma insulin worked out at 285 pM l-1. Moreover, the Insulin release in experiment [3] was 0.98; in experiment [4] it was 2.24; in experiment [18], 3.66; in experiment [9] it was 3.13; in [10], 2.08. This compound displayed a Blood glucose in experiment [17] of 3.08 mM.
As to `CCCC(=O)NCCc1ccc(S(=O)(=O)N2CCN(C3CCCCC3)C2=N)cc1`, the IC50 in experiment [2] was found to be 71 µM. Moreover, the Change in [19] was -38%; in experiment [24], -38%; in experiment [25], -17%; in experiment [28], 12%. Further, the Plasma insulin in experiment [20] was found to be 396 pM l-1; in experiment [26], 310 pM l-1; in experiment [29], 108 pM l-1. Moreover, the Insulin release is 1.02 in experiment [3]; 2.18 in [4]; 2.51 in experiment [21]; 3.06 in experiment [18]; 1.84 in experiment [10]. Further, the Blood glucose in experiment [22] worked out at 3.62 mM; in [23] it was 4.86 mM; in experiment [27], 3.63 mM.
In experiment [2], `C/C=C/C(=O)NCCc1ccc(S(=O)(=O)N2CCN(C3CCCCC3)C2=N)cc1` registered an IC50 of 180 µM. In addition, the Insulin release worked out at 1.88 in experiment [3], 1.82 in experiment [18] and 2.73 in [10]. The Plasma insulin in [30] was determined as 163 pM l-1; in experiment [36] it was 476 pM l-1. For the same compound, the Blood glucose in experiment [31] turned out to be 3.42 mM; in [32] it was 4.04 mM. For the same compound, the Change was -31% and -42% in experiment [33]; 397% in experiment [34]; 71% in experiment [35].

For the origin of these results see ChEMBL document CHEMBL1122444, “Sulfonyliminoimidazolidines. A new class of oral hypoglycemic agents. 2. Mode of action and X-ray structure of 1-[[p-[2-(crotonylamino)ethyl]phenyl]sulfonyl]-3-cyclohexyl-2-iminoimidazolidine” (J Med Chem, 1983).
